# Assay outcomes (PubChem BioAssay)
# The list is not random: actives were taken first. Their share in the collection is about 3.6%.
# HSF1 activator – HSF-1 activators, primary screen, NIH3T3-HGL cells, MG132 stress, luminescence, single point. activation, % at 9 µM. 300,000 tested, 1.7% active. NIH3T3-HGL HSF-1 luciferase reporter, 8 h; 100% = twice DMSO control signal;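 active = mean replicate activation of at least 50% with a set share of replicates each reaching 50%; inconclusive = only one of those two conditions met; inactive = mean below 50% and too few replicates reaching it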;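 note: 0% = median of the neutral control wells and 100% = twice that signal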
# SR-BI uptake up – activators of SR-BI mediated DiI-HDL uptake, primary screen, ldlA[mSR-BI] CHO cells, DiI fluorescence; 3 h; 100 = double the neutral-control signal; activation, % at 12.5 µM; 320,000 tested, 0.096% active; AID 504775, 2011;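 active = mean replicate activation of at least 60% and every replicate at or above 60%; inconclusive = mean or all-replicate condition met, but not both; inactive = mean below 60% and not all replicates reaching 60%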;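 note: 0% = median plate neutral-control signal and 100% = twice that signal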
#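 Test system: SR-BI-overexpressing, LDLR-lacking CHO cells. Measured by: DiI fluorescence, bottom read. Medium: Ham's F12 with 0.5% BSA, HEPES 25 mM, pH 7.4. Timing: 3 h uptake period with compound, 37 °C.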
# SR-BI DiI inh – inhibitors of SR-BI mediated HDL lipid uptake, primary screen, ldlA[mSR-BI] cells, fluorescence, single point | 320,000 tested, 0.96% active | inhibition, % at 12.5 µM | ldlA[mSR-BI] CHO cells, DiI-HDL uptake fluorescence, 3 h | Scavenger receptor class B member 1 (Mus musculus), Q61009;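 active = mean replicate inhibition of at least 70% and a set share of replicates each scoring 70 or more; inconclusive = meets just one of the two criteria; inactive = fails both criteria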;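 note: 0% = median of neutral control wells and 100% = median of positive control wells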
# Target sequence (Q61009 whole entry, looked up): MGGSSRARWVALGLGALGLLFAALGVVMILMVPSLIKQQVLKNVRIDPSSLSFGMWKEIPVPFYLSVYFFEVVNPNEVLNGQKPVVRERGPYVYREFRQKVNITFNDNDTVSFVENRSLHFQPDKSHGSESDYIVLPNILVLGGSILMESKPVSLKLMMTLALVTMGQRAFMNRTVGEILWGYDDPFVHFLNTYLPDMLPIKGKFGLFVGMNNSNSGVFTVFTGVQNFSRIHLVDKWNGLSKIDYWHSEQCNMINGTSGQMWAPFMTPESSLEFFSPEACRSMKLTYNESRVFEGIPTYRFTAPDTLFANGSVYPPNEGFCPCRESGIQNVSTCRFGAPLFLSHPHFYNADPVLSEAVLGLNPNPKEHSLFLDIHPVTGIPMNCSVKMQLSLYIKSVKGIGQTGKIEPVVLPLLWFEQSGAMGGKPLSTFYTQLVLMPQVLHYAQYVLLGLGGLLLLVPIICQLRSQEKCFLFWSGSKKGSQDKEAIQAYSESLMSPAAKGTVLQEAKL
# Wnt act – Wnt/beta-catenin pathway activators, primary screen, cell-based, plate reader, single point; Wnt/beta-catenin reporter cell assay, activator; activation, % at 9.35 µM; 300,000 tested, 1.2% active; AID 743398, 2014; in the data active = activation above about 30%, passing the limit was not always enough; inconclusive = no clear call, values can overlap the other calls;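 note: 0% = neutral control wells and 100% = positive control wells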
# MITF TRPM1 HTS – activators of MITF-driven TRPM1 promoter reporter, primary screen, cell-based, SK-MEL-5, luciferase, single point; SK-MEL-5 TRPM1-promoter luciferase, 24 h; % of positive control, neutral wells = 0; AID 588334, 2011; 300,000 tested, 0.75% active; activation, % at 12.5 µM;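 active = mean activation of at least 80% with every replicate also reaching 80%; inconclusive = mean reaches 80% but some replicate falls short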;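 note: 0% = neutral control wells and 100% = parthenolide positive control wells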
# Numbers without * were called inactive; ? = inconclusive; . = no result given.
SMILES,HSF1 activator,SR-BI uptake up,SR-BI DiI inh,Wnt act,MITF TRPM1 HTS
CC1(C(=O)NCc2ccccc2)CN(S(C)(=O)=O)CC(=O)N1C1CC1 (stereo not given),.,.,.,3,.
O=C(/C=C/c1ccccc1[N+](=O)[O-])Nc1cc(S(=O)(=O)N2CCOCC2)ccc1N1CCOCC1,.,12,-12,-4,-3
CCOC(=O)C1=CCC(c2ccc(C#N)cc2)N(S(=O)(=O)c2ccc(C)cc2)C1 (stereo not given),.,.,.,-3,.
O=C1CCCCC1Nc1ccc2ccccc2c1 (stereo not given),.,2,-2,7,14
Cc1ccc(NC(=O)CN(C)C(=O)CCOc2cccc(C)c2)cc1,-24,.,.,31*,6
COc1ccc(-c2cn3cccc(C)c3n2)cc1F,42,-20,20,33*,92*
CCn1c(=O)cc(OCC(=O)NCCCN2CCC(C)CC2)c2ccccc21,46,2,-2,.,.
CCC1CCCCN1C(=O)COC(=O)c1cc2ccccc2cc1O (stereo not given),83*,.,.,.,40
COc1ccc2nc(SCC(C)=O)c(C#N)cc2c1,84*,-41,41,?,-16
Oc1ccc(Nc2nc(-c3ccccc3O)nc3ccccc23)cc1,27,-74,74*,1,-3
CCC(CC)c1nnc(NC(=O)COc2ccc3c(C)cc(=O)oc3c2)s1,-9,-22,22,.,-3
C[C@H](CO)N1C[C@H](C)[C@H](CN(C)C(=O)Nc2cccc3ccccc23)Oc2ncc(Br)cc2C1=O,.,.,.,0,.
CC(=Nc1ccc(C)c(C)c1)C1=C(O)CSC1=O,-16,3,-3,.,132*
Cc1ccccc1S(=O)Cc1ccc(C(=O)N2CCN(C3CCCCC3)CC2)o1 (stereo not given),.,.,.,-2,.
FC(F)(F)c1cnc(Oc2cccc3ccccc23)c(Cl)c1,0,11,-11,-1,1
CCc1nc2ccc(C(=O)NCc3ccc(OC)cc3)cn2c1N(C)C(=O)Cc1ccccc1,.,.,.,-2,.
CCc1c(C)nc2cc(-c3cccc(Br)c3)[nH]n2c1=O,34,4,-4,36*,.
CC1C(=O)NN=C1C(=O)N/N=C\C(Br)=C\c1ccccc1 (stereo not given),213*,-19,19,16,11
CC(C)(C)c1ccc(NC(=O)Nc2ccc(OCC(=O)N3CCOCC3)cc2)cc1,41,0,0,11,90*
Cc1cc(C)nc(NC(=O)c2c(F)c(F)c(F)c(C(=O)Nc3cc(C)cc(C)n3)c2F)c1,62*,.,.,-1,.
CCC(=O)N(c1nnc(SC(C)C(=O)Nc2ccc(N3CCOCC3)cc2)s1)C1CC1 (stereo not given),.,.,.,-3,.
O=S1(=O)CC(N2CC=CC2)CN1Cc1cn(Cc2ccc(Cl)cc2)nn1 (stereo not given),.,.,.,-1,.
CC1(C(=O)Nc2cccc3ccccc23)CCN1C(=O)Cc1ccc(Cl)cc1Cl (stereo not given),.,.,.,-1,.
Cc1ccc2cc(NC(=O)c3ccccc3)ccc2n1,38,4,-4,40*,49
Cn1c(CO)cnc1SCC(=O)c1ccc(Cl)cc1,80*,10,-10,-1,1
SMILES,HSF1 activator,SR-BI uptake up,SR-BI DiI inh,Wnt act,MITF TRPM1 HTS
Cc1csc(-c2ccc3cc(Cl)cc(Cl)c3n2)n1,.,.,.,4,.
O=c1c2ccccc2cnn1Cc1n[nH]c(=S)n1-c1ccc(F)cc1,-33,3,-3,-5,-6
Nc1nc2c(ncn2[C@@H]2O[C@H](CNS(=O)(=O)C3CC3)[C@@H](O)[C@H]2O)c(=O)[nH]1,.,.,.,-2,.
CCN(C(=O)COC(=O)c1c2c(nc3ccccc13)/C(=C/c1ccccc1)CC(C)C2)C1CCS(=O)(=O)C1 (stereo not given),84*,-38,38,-6,-12
CC(C)C[C@H]1CN(CCCC[C@@H]2CNC(=O)C(=O)N2CC2CCCCC2)C(=O)C(=O)N1CC1CCCCC1,.,.,.,-2,.
COc1ccc2cc(/C=C/C(=O)N3CCN(CC(=O)N4CCCCCC4)CC3)ccc2c1,61*,-60,60,.,14
Oc1ccc2ccccc2c1/C=N/n1cnnc1,-10,32,-32,-2,-22
O=S(=O)(CCSc1nc2ccccc2s1)c1nc2ccccc2s1,95*,-7,7,-42,-35
CC(=NNc1cc(C)c2cc(C)ccc2n1)c1ccccn1,.,.,.,-15,.
COc1ccc(-c2ccc3c(c2)C2CC3CCN2S(=O)(=O)c2ccccc2C)cc1 (stereo not given),.,-28,28,-3,-15
O=c1ccn2c(n1)SC(c1ccccc1)C2 (stereo not given),.,.,.,-3,.
Cc1cccc(C)c1Nc1nnc(SCc2cc([N+](=O)[O-])cc3c2OCOC3)s1,99*,5,-5,-2,-1
COc1cc(C(=O)N=c2sc3ccccc3n2C)cc(OC)c1OC,17,-72,?,2,18
CCOC(=O)Nc1ccc(C(=O)Oc2ccccc2)c(O)c1,68*,-23,23,7,46
Cc1ccc(-n2nc3ccc(N)cc3n2)cc1C,9,-1,1,31*,-20
COc1cc(CN2C[C@@H](CO)O[C@@H](n3cnc4c(NC5CCC5)ncnc43)C2)cc(OC)c1OC,.,.,.,-2,.
O=C(Nc1ccc(Cl)cc1Cl)C1=Cc2ccccc2OC1,53*,-8,8,.,49
Clc1ccc(CN=C2Nc3ccccc3CS2)cc1,66*,11,-11,64*,.
CCCn1nc([N+](=O)[O-])c(C(C#N)c2nc3ccccc3s2)c(Cl)c1=O (stereo not given),60*,8,-8,.,-39
O=C(CNC(=S)NC(=O)C1CCCCC1)c1ccccc1,27,-3,3,0,87*
Cc1cc(C)nc(NN=CC2=C(N3CCOCC3)/C(=C/c3ccc(Cl)cc3)CC2)n1,.,-76,76*,-6,-19
O=C(Nc1cccc(NC(=O)c2cccs2)c1)c1ccco1,8,2,-2,.,.
COc1ccccc1NC(=O)Cn1cnc2sc(C(=O)Nc3cc(OC)c(OC)c(OC)c3)c(C)c2c1=O,6,-54,54,-1,-15
COc1cc(C(=O)Nc2ccc(NC(=O)c3ccccc3)nc2)cc(OC)c1OC,41,-54,54,4,10
O=C1NC(=O)C(c2ccccc2)N1 (stereo not given),.,19,-19,-4,-5
CC(C)CNC(=O)c1cc(-c2ccc3c(c2)OCO3)on1,7,11,-11,35*,.
CCc1nn(C(C)C(=O)NC(C)CCc2ccco2)c(=O)c2cc3occc3n12 (stereo not given),129*,-18,18,.,-8
COC(=O)C1=C(C)N(C)C(=NCc2ccccc2C(F)(F)F)NC1c1ccc(F)cc1 (stereo not given),.,.,.,-4,.
Cc1ccsc1C(=O)Nc1ccc2c(c1)OCCO2,51*,13,-13,.,31
